B1: Osa-1-4 twister ribozyme (parent)
chain: CCGCCUAACACUGCCAAUGCCGGUCCCAAGCCCGGAUAAAAGUGGAGGGGGCGG

Variants of: B1
Assay: self-cleavage, relative activity (ratio to wild type); higher = more cleavage; co-transcriptional
How it was run: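 A DNA template for a 54-nucleotide Oryza sativa twister ribozyme was synthesised with 97 % wild-type base and 1 % of each other base at the 48 positions downstream of the cleavage site. It was transcribed in vitro for 2 h at 37 °C, allowing co-transcriptional self-cleavage, then reverse-transcribed with a template-switching oligonucleotide, PCR-amplified and deep-sequenced. Cleavage status was scored from reads with or without upstream sequence. Relative activity is fraction cleaved normalised to wild type.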

Row | Variant | self-cleavage
1 | C32U G13U | 0.01
2 | C32U G13A | 0.03
3 | C32U G13C | 0.01
4 | C32G G53A | 0.1
5 | C32G G53C | 0.06
6 | C32G G53U | 0.07
7 | C32G G54A | 0.15
8 | C32G G54C | 0.09
9 | C32G G54U | 0.25
10 | C32G G51A | 0.09
11 | C32G G51U | 0.07
12 | C32G G51C | 0.05
13 | C32U G48U | 0.03
14 | C32U G48A | 0.03
15 | C32U G48C | 0.03
16 | C32G G47U | 0.04
17 | C32G G47C | 0.04
18 | C32G G47A | 0.09
19 | C33A G34C | 0.05
20 | C33A G34A | 0.08
21 | C33A G34U | 0.06
22 | C33A | 0.28
23 | C32U G23C | 0.03
24 | C32U G23A | 0.85

Row | Variant | self-cleavage
25 | C32U G23U | 0.12
26 | C33A G35C | 0.04
27 | C33A G35A | 0.07
28 | C33A G35U | 0.07
29 | C32U U37C | 0.16
30 | C32U U37A | 0.21
31 | C32U U37G | 0.26
32 | C33A G50U | 0.1
33 | C33A G50A | 0.1
34 | C33A G50C | 0.08
35 | C32U U12G | 0.09
36 | C32U U12C | 0.08
37 | C32U U12A | 0.1
38 | C32U G42A | 0.08
39 | C32U G42U | 0.03
40 | C32U G42C | 0.07
41 | C32U U24G | 0.01
42 | C32U U24A | 0.06
43 | C32U U24C | 0.06
44 | C33A G19A | 0.07
45 | C33A G19U | 0.04
46 | C33A G19C | 0.03
47 | C32U G44C | 0.09
48 | C32U G44U | 0.07

Row | Variant | self-cleavage
49 | C32U G44A | 0.08
50 | C32U G45C | 0.03
51 | C32U G45U | 0.04
52 | C32U G45A | 0.08
53 | C33A G13U | 0.02
54 | C33A G13C | 0.01
55 | C33A G13A | 0.02
56 | C32U G47C | 0.04
57 | C32U G47U | 0.06
58 | C32U G47A | 0.06
59 | C33A G42A | 0.06
60 | C33A G42C | 0.06
61 | C33A G42U | 0.03
62 | C32G G45U | 0.04
63 | C32U G51C | 0.05
64 | C32U G51U | 0.05
65 | C32U G51A | 0.07
66 | C33A G48U | 0.04
67 | C33A G48C | 0.05
68 | C33A G48A | 0.04
69 | C33A C52U | 0.28
70 | C33A C52G | 0.17
71 | C33A C52A | 0.11
72 | C33A G51U | 0.05

Row | Variant | self-cleavage
73 | C33A G51C | 0.05
74 | C33A G51A | 0.06
75 | C32U C33G | 0.02
76 | C32U C33A | 0.04
77 | C32U C33U | 0.06
78 | C32U G19U | 0.05
79 | C32U G19A | 0.1
80 | C32U G19C | 0.03
81 | C32U C52U | 0.2
82 | C32U C52G | 0.15
83 | C32U C52A | 0.13
84 | C32G U12A | 0.12
85 | C32G U12C | 0.08
86 | C32G U12G | 0.06
87 | C32U | 0.24
88 | C32U G22A | 0.09
89 | C32U G22U | 0.07
90 | C32U G22C | 0.04
91 | C33A G45C | 0.04
92 | C33A G45A | 0.06
93 | C33A G45U | 0.04
94 | C33A G23A | 0.06
95 | C33A G23C | 0.02
96 | C33A G23U | 0.04

Row | Variant | self-cleavage
97 | C32G G48C | 0.04
98 | C32G G48A | 0.05
99 | C32G G48U | 0.03
100 | C32G U37G | 0.19
101 | C32G U37C | 0.14
102 | C32G U37A | 0.16
103 | C32U G54U | 0.26
104 | C32U G54C | 0.09
105 | C32U G54A | 0.1
106 | C32U G34A | 0.09
107 | C32U G34U | 0.08
108 | C32U G34C | 0.07
109 | C33A G44C | 0.09
110 | C33A G44A | 0.08
111 | C33A G44U | 0.1
112 | C32G U18A | 0.14
113 | C32G U18C | 0.15
114 | C32G U18G | 0.14
115 | C32G U24G | 0.02
116 | C32G U24C | 0.05
117 | C32G U24A | 0.06
118 | C32U G30A | 0.02
119 | C32U G30U | 0.02
120 | C32U G30C | 0.02

Row | Variant | self-cleavage
121 | C32U G53C | 0.05
122 | C32U G53U | 0.09
123 | C32U G53A | 0.09
124 | C32G G50C | 0.09
125 | C32G G50U | 0.11
126 | C32G G50A | 0.1
127 | C32U C9U | 0.05
128 | C32U C9A | 0.02
129 | C32U C9G | 0.09
130 | C32U U43C | 0.06
131 | C32U U43G | 0.09
132 | C32U U43A | 0.09
133 | C32U G49C | 0.03
134 | C32U G49A | 0.05
135 | C32U G49U | 0.05
136 | C33A G22U | 0.93
137 | C33A G22C | 0.22
138 | C33A G22A | 0.87
139 | C32G G49C | 0.04
140 | C32G G49A | 0.05
141 | C32G G49U | 0.05
142 | C33A G30U | 0.02
143 | C33A G30A | 0.02
144 | C33A G30C | 0.02

Row | Variant | self-cleavage
145 | C33A C9G | 0.08
146 | C33A C9U | 0.07
147 | C33A C9A | 0.05
148 | C32U G50A | 0.1
149 | C32U G50U | 0.11
150 | C32U G50C | 0.09
151 | C32U G35U | 0.06
152 | C32U G35C | 0.06
153 | C32U G35A | 0.08
154 | C33A G47U | 0.04
155 | C33A G47A | 0.04
156 | C33A G47C | 0.04
157 | C32G U43G | 0.11
158 | C32G U43C | 0.09
159 | C32G U43A | 0.1
160 | C33A G49U | 0.04
161 | C33A G49C | 0.04
162 | C33A G49A | 0.05
163 | C33A G53C | 0.04
164 | C33A G53A | 0.08
165 | C32U U18A | 0.16
166 | C32U U18C | 0.18
167 | C32U U18G | 0.22

Source: the RNAGym collection of RNA variant scans (doi:10.1002/anie.201605470)
